# Runt-CBFb FRET – Runt domain-CBFb interaction inhibition. Q01196+Q13951. inhibition, % at 20 µM. Cerulean-Runt/Venus-CBFb FRET ratio 530/480, 1 h. 220,000 compounds, 0.46% hits;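 active = inhibition over about 50% at 20 µM in the single-dose screen, limit read from the data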
# Target sequence (Q01196 whole entry, looked up, the tested form may be a part): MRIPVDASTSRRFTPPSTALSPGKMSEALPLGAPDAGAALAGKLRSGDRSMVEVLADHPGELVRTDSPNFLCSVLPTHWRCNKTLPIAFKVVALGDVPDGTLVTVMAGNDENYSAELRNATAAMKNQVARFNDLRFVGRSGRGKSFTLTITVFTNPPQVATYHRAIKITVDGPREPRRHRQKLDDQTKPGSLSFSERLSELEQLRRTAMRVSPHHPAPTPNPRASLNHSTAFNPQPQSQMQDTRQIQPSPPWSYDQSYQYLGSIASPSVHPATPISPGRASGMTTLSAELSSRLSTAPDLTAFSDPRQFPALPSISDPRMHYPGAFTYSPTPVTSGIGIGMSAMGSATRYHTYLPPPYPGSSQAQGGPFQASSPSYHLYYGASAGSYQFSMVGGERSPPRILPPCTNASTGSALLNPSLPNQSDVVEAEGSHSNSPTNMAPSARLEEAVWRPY
# Target sequence (Q13951 whole entry, looked up, the tested form may be a part): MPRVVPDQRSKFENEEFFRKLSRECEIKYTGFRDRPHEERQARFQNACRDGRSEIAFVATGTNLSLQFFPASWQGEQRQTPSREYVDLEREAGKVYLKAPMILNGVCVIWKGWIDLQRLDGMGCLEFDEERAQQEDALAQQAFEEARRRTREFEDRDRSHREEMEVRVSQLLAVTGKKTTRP
#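 System: Cerulean-labeled Runt domain protein | Quantity: 100 nM of each labeled protein | Schedule: 1 h compound exposure, room temperature | Detection: Fluorescence energy transfer, 422 nm excitation, 530/480 nm emission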
# Runt-SMMHC FRET – inhibitors of human RUNX1 Runt domain binding to CBFb-SMMHC; 220,000 compounds, 0.74% hits; Q01196+Q13951; Cerulean-Runt/Venus-CBFb-SMMHC FRET ratio 530/480, 1 h; inhibition, % at 20 µM;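 active = mean inhibition across duplicate retests at 20 µM reaching about 50%, limit read from the data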;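 also: inhibitors lower the FRET ratio by blocking Runt binding to CBFb-SMMHC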
# MEX-5 binding – C. elegans MEX-5 TCR-2 RNA binding activity. activity score (negative = inhibition of binding), % at 10 µM. 300,000 compounds, 0.38% hits. MEX-5/FITC-TCR2 RNA binding, fluorescence polarization; active compounds read low. AID 1832;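 active = inhibition past about -25% in most replicates, and total fluorescence under double the plate's negative control median, limit read from the data; inconclusive = replicates evenly split on the limit, or fluorescence at least double controls; inactive = too little inhibition in most replicates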
# EBV gp42 inh – blocks Epstein-Barr virus glycoprotein 42 binding | inhibition, % (tested at 21.74 µM) | 220,000 compounds, 0.42% hits | AID 1085 | Fluorescence polarization binding assay, mP read-out | Q1HVG2
# RanGTP-Impb inh – disruptors of Ran-importin-beta complex formation – biochemical, FRET, CFP-Ran, YFP-importin-beta, homogeneous, primary screen; cell-free CFP-Ran/YFP-importin-beta FRET ratio; inhibition, % (concentration not given with the values); 300,000 compounds, 1.1% hits; AID 2216;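 active = more than half of the replicate wells show a fall in the fluorescence ratio signal beyond about 16%, limit read from the data, passing the limit was not always enough; inconclusive = exactly half of the replicate wells pass the set limit; inactive = fewer than half of replicates pass the limit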
# PKD1 inh – PKD1 (human) kinase inhibition; AID 797; Q15139; PKD1 kinase fluorescence polarization assay; 200,000 compounds, 0.056% hits; inhibition, % (no concentration beside the values)
# A number is an active result; - = inactive; ? = inconclusive; . = no result given. Rows were chosen to be rich in hits. Some 2% of all compounds tested hit in one or more screens of this group. Rule as the data show it, unless noted: active = inhibition above about 50%; inactive = the rest.
SMILES,Runt-CBFb FRET,Runt-SMMHC FRET,MEX-5 binding,EBV gp42 inh,RanGTP-Impb inh,PKD1 inh
CC(C)CC(C(=O)O)N1C(=O)C2C3CC(C2C1=O)C1C(c2ccccc2)c2sc(=O)[nH]c2SC31 (stereo not drawn),-,-,-,-,100,-
O=C(c1ccccc1)c1cnc[nH]1,-,-,-,-,-,.
COc1ccc(-n2c(=O)/c(=C\c3cccs3)s/c2=C(/C#N)C(=O)NCCN2CCOCC2)cc1,-,-,-,-,-,-
CC(=Nc1ccc(C)cc1)c1sc2ccccc2c1O,-,-,-,-,73,-
COc1ccccc1CNC(=O)CN1C(=O)c2cccc(N)c2C1=O,.,.,-,.,27,.
O=[N+]([O-])c1cccc(-c2ccc(/C=N/Nc3nc(N4CCCCC4)nc(N4CCCCC4)n3)o2)c1,-,-,-,-,-,-
O=Cc1cn(CC(=O)N2CCCCC2)c2ccccc12,-,-,-,-,-,-
COC(=O)C1=CN(Cc2ccc(C)cc2)C=C(C(=O)OC)C1c1cc(OC)c(OC)c(OC)c1,.,.,-,.,-,.
CSc1ncccc1C(=O)N1CCN(S(=O)(=O)c2ccccc2)CC1,.,.,-,.,?,.
COc1cc2c(cc1/C=C/C(=O)O)OC(C)C2 (stereo not drawn),-,-,-,-,-,-
COC(=O)C1=CN(Cc2ccc(OC)c(OC)c2)C=C(C(=O)OC)C1c1ccc(F)cc1,.,.,-,.,18,.
CCN(CC)c1ccc2cc(C=O)c(=O)oc2c1,-,60,?,-,126,-
c1nc2n(n1)C1=C(CCCC1)C1(CCCCC1)N2,-,-,-,-,15,-
COc1ccccc1C(=O)NC(C(=O)NCCc1nc2ccccc2[nH]1)=C(C)C,.,.,-,.,-,.
CCOC(=O)N1CCc2c(sc(NC(=O)CCS(=O)(=O)c3ccccc3)c2C(N)=O)C1,.,.,-,.,-,.
Cn1c(O)c(C=Nc2ccc(N3CCOCC3)cc2)c(=O)n(C)c1=S,-,-,-27,112,-,-
COc1ccc(C2C(C#N)=C(N)Oc3cc(O)ccc32)cc1Cl (stereo not drawn),.,.,-,.,59,.
COCCNC(=O)c1ccc(-n2c(SCc3ccncc3)nc3ccccc3c2=O)cc1,-,-,-,-,-,-
Cc1ccccc1Cn1nnc(-c2ccc(C(=O)O)cc2)n1,-,-,-,-,-,-
CCOC(=O)C1=C(C)N(c2ccccc2)C(=O)/C1=C\c1ccco1,-,-,-,-,?,-
Cc1cc[n+](-c2[nH]c(=O)sc2/C=N/NC([S-])=Nc2ccccc2)cc1,-,-,-,59,-,-
Cc1ccc(Nc2cc(C)nn2-c2nc(C)cc(=O)[nH]2)cc1,.,-,-,-,-,-
COC(=O)C1=CN(Cc2ccc(OC)c(OC)c2)C=C(C(=O)OC)C1c1cccc(OC)c1OC,.,.,-,.,73,.
CCOCCCNC(=O)C(c1ccc(C)cc1)N(Cc1cccs1)C(=O)c1ccccc1O (stereo not drawn),-,-,-,-,-,-
O=C(/C=C/c1cccc(F)c1)N1CCN(c2ncccn2)CC1,-,-,-,-,-,-
SMILES,Runt-CBFb FRET,Runt-SMMHC FRET,MEX-5 binding,EBV gp42 inh,RanGTP-Impb inh,PKD1 inh
Clc1ccc2nc(N3CCNCC3)nc(-c3ccccc3)c2c1,-,89,-,.,-,-
COc1ccc2nc(N3CCCCC3)c(C#N)cc2c1,74,-,-,58,31,-
CC(C)OC(=O)C(C#N)c1nc2ccccc2nc1N1CCCC1 (stereo not drawn),-,-,?,-,-,-
COc1ccc(C(=O)/C=C2/Sc3cc4c(cc3N2C)OCO4)cc1,-,-,-,-,-,-
CCN(CC)c1ccc2cc(-c3nnc(-c4ccncc4)o3)c(=O)oc2c1,-,63,.,-,.,-
C=CCn1c(=O)/c(=C\c2ccsc2)s/c1=C(/C#N)C(=O)NCCN1CCOCC1,-,-,-46,-,-,-
CCn1c(SCC(=O)NCC2CCCO2)nnc1-c1c[nH]c2ccccc12 (stereo not drawn),-,-,-,-,-,-
Cc1cccc(Nc2nnc(SC/C(O)=C(\C#N)c3nc4ccccc4[nH]3)s2)c1C,-,-,-,-,25.5,-
CCOCCCNC(=S)NCCCNc1nc2ccc(C)cc2cc1C#N,93,89,-,-,.,-
Cn1cccc1/C=C(\C#N)C(N)=S,-,-,-,-,-,.
N#C[C@H]1[C@H](c2ccccc2)[C@](C#N)(C(=O)c2ccccc2)[C@@H]2C=Cc3ccccc3N21,-,-,-,-,47,-
COCCN1C=C(C(=O)OC)C(c2ccccc2Cl)C(C(=O)OC)=C1,64,86,.,-,58,-
O=C(C(=O)N1CCN(c2cccc(Cl)c2)CC1)c1cn(CC(=O)N2CCOCC2)c2ccccc12,.,.,-,.,-,.
Cc1ccccc1OCC(=O)NCC(c1cccs1)N1CCOCC1 (stereo not drawn),.,.,-,.,-,.
O=C1N=c2ccc([N+](=O)[O-])cc2=C1c1sc(=O)[nH]c1O,.,.,-59,.,-,.
Cc1cc(NS(C)(=O)=O)c(=O)n(Cc2c(F)cccc2Cl)c1,.,.,-,.,-,.
Cn1c2ccccc2c(=O)c2ccc(-c3ccc4c(c3)OCO4)cc21,.,.,-,.,49,.
CCN1CCN(c2nc3ccccn3c(=O)c2/C=C(\C#N)S(=O)(=O)c2ccccc2)CC1,-,-,-,-,77,.
CCOC(=O)N1CCc2c(sc(NC(C)=O)c2C(N)=O)C1,.,.,-,.,-,-
CC(C)N1CCc2c(sc(NC(=O)c3ccc(S(=O)(=O)N4CCOCC4)cc3)c2C(N)=O)C1,-,-,-,-,49,-
COCC(=O)OC/C(O)=C(\C#N)c1nc2ccccc2[nH]1,-,-,-,-,-,.
CN(C(=O)COC(=O)c1c2c(nc3ccccc13)CCCC2)c1c(N)n(Cc2ccccc2)c(=O)[nH]c1=O,.,.,-,.,-,.
Cc1ccc(NCC(=O)N/N=C/c2ccc(C(=O)O)cc2)cc1,-,-,-61,-,-,.
CC(=O)C1=C(c2ccccc2)N(C(C)=O)n2c(C)nnc2S1,-,-,-45,-,-,-
Cc1cc(C(=O)O)ccc1-n1c(C)cc(/C=C2\SC(=O)NC2=O)c1C,.,.,-,.,-,.
SMILES,Runt-CBFb FRET,Runt-SMMHC FRET,MEX-5 binding,EBV gp42 inh,RanGTP-Impb inh,PKD1 inh
CCN(CC)C(=O)CSc1nnc2nnc3cc(Cl)ccc3n12,-,-,-32,67,-,.
O=[N+]([O-])c1cccc(S(=O)(=O)Nc2nc3ccccc3nc2Nc2cccc(S(=O)(=O)N3CCCCC3)c2)c1,-,-,-,-,-,-
CCCCOc1ccc(-c2cc(C(F)(F)F)c(C#N)c(SCC(=O)O)n2)cc1,-,-,?,60,-,-
CC1OC2(C)OC(=N)C1(C#N)C(C#N)(C#N)C2c1ccccc1 (stereo not drawn),-,-,-,-,23,-
CC(=O)Nc1ccccc1NC(=O)C/C(C)=N/NC(=O)Cc1cccc2ccccc12,.,.,-,.,-,.
Cc1cc(C)n2nc(C(=O)OCC(=O)Nc3ccc(F)cc3F)nc2n1,.,.,-,.,.,.

# Bioassay records as filed in PubChem BioAssay.
